Reference: ChEMBL document CHEMBL3600321, “Synthesis and antifungal evaluation of head-to-head and head-to-tail bisamidine compounds” (Bioorg Med Chem, 2015)
Converted amounts (≈) assume the structure as drawn.

How the values were obtained:
Candida albicans = assay: Antifungal activity against Candida albicans WTBF-50 by microbroth dilution method; format: functional
Summary of the method: (§1)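 CLSI microbroth dilution in RPMI 1640 with L-glutamine. MIC values are geometric means of three independent assays.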

Pichia kudriavzevii = assay: Antifungal activity against Candida krusei WTBF-51 by microbroth dilution method; format: functional
Nakaseomyces glabratus = assay: Antifungal activity against Candida glabrata ATCC 90030 WTBF-86 by microbroth dilution method; format: functional; summary of the method: as §1
Candida parapsilosis = assay: Antifungal activity against Candida parapsilosis ATCC 90018 WTBF-88 by microbroth dilution method; format: functional; details: Lodderomyces parapsilosis; summary of the method: as §1
[1] = Metabolic stability in liver microsomes (unknown origin); format: ADME
HeLa = assay: Cytotoxicity against human HeLa cells assessed as cell viability after 72 hrs by MTS assay; format: cell-based
Cryptococcus neoformans = assay: Antifungal activity against Cryptococcus neoformans Cn18 (Serotype C) WTBF-106 by microbroth dilution method; format: functional
Summary of the method: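 Microbroth dilution per the CLSI protocol, run in Sabouraud Dextrose Broth in place of RPMI. MIC values are geometric means of three independent assays.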

Row | Structure (SMILES) | MIC (Candida albicans) | MIC (Pichia kudriavzevii) | MIC (Nakaseomyces glabratus) | MIC (Candida parapsilosis) | Stability [1] | CC50 (HeLa) | MIC (Cryptococcus neoformans)
1 | CC(=O)O.c1cc2cc(-c3ccc4nc(C5=NCCCN5)cn4c3)[nH]c2cc1C1=NCCCN1 | 1 µg/mL | 1.26 µg/mL | 0.16 µg/mL | 1 µg/mL | Stable | 91.9 µg/mL | 6.25 µg/mL
2 | CC(=O)O.c1cc2cc(-c3ccc(-c4cc5ccc(C6=NCCCN6)cc5o4)cn3)[nH]c2cc1C1=NCCCN1 | 0.5 µg/mL | 0.5 µg/mL | 0.06 µg/mL | 0.13 µg/mL | Stable | 15.6 µg/mL | 0.25 µg/mL
3 | CC(=O)O.c1cc2cc(-c3cnc(-c4cc5ccc(C6=NCCCN6)cc5[nH]4)cn3)[nH]c2cc1C1=NCCCN1 | 0.5 µg/mL | 0.5 µg/mL | 0.06 µg/mL | 0.2 µg/mL | Stable | 42.7 µg/mL | 3.13 µg/mL
4 | CC(=O)O.c1cc2cc(-c3ccc(-c4ccn5cc(C6=NCCCN6)nc5c4)cc3)[nH]c2cc1C1=NCCCN1 | 0.79 µg/mL | 1 µg/mL | 0.13 µg/mL | 0.31 µg/mL | Stable | 13.4 µg/mL | 0.5 µg/mL
5 | CC(=O)O.c1cc2cc(-c3ccc4cc(C5=NCCCN5)[nH]c4c3)oc2cc1C1=NCCCN1 | 4 µg/mL | 25.4 µg/mL | 2.52 µg/mL | 2 µg/mL | Stable | 40.5 µg/mL | 1 µg/mL
6 | Cl.OCC1(CO)CN=C(c2ccc3cc(-c4ccc(-c5cc6ccc(C7=NCC(CO)(CO)CN7)cc6[nH]5)cc4)[nH]c3c2)NC1 | 1.26 µg/mL | 8 µg/mL | 1 µg/mL | 2 µg/mL | Stable | 32.4 µg/mL | 3.13 µg/mL
7 | Nc1nc(=O)[nH]cc1F [FLUCYTOSINE] | 1.25 µg/mL (≈ 9.68 µM) | ≥ 20 µg/mL | 0.31 µg/mL (≈ 2.4 µM) | 1.25 µg/mL (≈ 9.68 µM) |  |  | ≥ 20 µg/mL
8 | CC(=O)O.c1cc2cc(-c3ccc(-c4ccc5nc(C6=NCCCN6)cn5c4)cc3)[nH]c2cc1C1=NCCCN1 | 0.5 µg/mL | 0.5 µg/mL | 0.13 µg/mL | 0.5 µg/mL | Stable | 34.6 µg/mL | 2 µg/mL
9 | c1cc2cc(CCCCc3cc4ccc(C5=NCCCN5)cc4[nH]3)[nH]c2cc1C1=NCCCN1 | ≥ 32 µg/mL | ≥ 32 µg/mL | 1 µg/mL (≈ 2.21 µM) | ≥ 32 µg/mL | Stable | 14.7 µg/mL (≈ 32.5 µM) | 1.59 µg/mL (≈ 3.51 µM)
10 | c1cc2cc(CCCc3cc4ccc(C5=NCCCN5)cc4[nH]3)[nH]c2cc1C1=NCCCN1 | 22.6 µg/mL (≈ 51.6 µM) | 32 µg/mL (≈ 73 µM) | 12.7 µg/mL (≈ 29 µM) | 32 µg/mL (≈ 73 µM) | Stable | 80.3 µg/mL (≈ 183 µM) | 16 µg/mL (≈ 36.5 µM)
11 | N=C(NC1CCC(O)CC1)c1ccc2cc(-c3ccc(-c4cc5ccc(C(=N)NC6CCC(O)CC6)cc5[nH]4)cc3)[nH]c2c1.O=C(O)C(F)(F)F (configuration not stated) | 2.52 µg/mL | 4 µg/mL | 4 µg/mL | 2 µg/mL | Stable | 29.8 µg/mL | 2.48 µg/mL
12 | CC(=O)O.c1cc2cc(-c3ccc4cc(C5=NCCCN5)oc4c3)[nH]c2cc1C1=NCCCN1 | 0.31 µg/mL | 4 µg/mL | 0.13 µg/mL | 0.5 µg/mL | Stable | 17.1 µg/mL | 0.5 µg/mL
13 | OC(Cn1cncn1)(Cn1cncn1)c1ccc(F)cc1F [FLUCONAZOLE] | ≥ 32 µg/mL | ≥ 32 µg/mL | ≥ 32 µg/mL | 1 µg/mL (≈ 3.27 µM) |  |  | 32 µg/mL (≈ 104 µM)
14 | c1cc2[nH]c(-c3ccc(-c4cc5ccc(C6=NCCCN6)cc5[nH]4)cc3)cc2cc1C1=NCCCN1 | 7.87 µg/mL (≈ 16.7 µM) | 19.8 µg/mL (≈ 41.9 µM) |  |  | Stable | 13.6 µg/mL (≈ 28.8 µM) | 3.12 µg/mL (≈ 6.6 µM)
15 | CC(=O)N1CCN(c2ccc(OCC3COC(Cn4ccnc4)(c4ccc(Cl)cc4Cl)O3)cc2)CC1 (configuration not stated) [KETOCONAZOLE] | 20.2 µg/mL (≈ 38 µM) | 4 µg/mL (≈ 7.53 µM) | ≥ 32 µg/mL | 0.06 µg/mL (≈ 0.113 µM) |  |  | 32 µg/mL (≈ 60.2 µM)
